30 compounds from ChEMBL document CHEMBL1255214, “Structure-based design of imidazo[1,2-a]pyrazine derivatives as selective inhibitors of Aurora-A kinase in cells” (Bioorg Med Chem Lett, 2010) can be followed below.

In assay [1] the target is T1, Aurora kinase A (Homo sapiens) (UniProt O14965).
T1 sequence (whole entry): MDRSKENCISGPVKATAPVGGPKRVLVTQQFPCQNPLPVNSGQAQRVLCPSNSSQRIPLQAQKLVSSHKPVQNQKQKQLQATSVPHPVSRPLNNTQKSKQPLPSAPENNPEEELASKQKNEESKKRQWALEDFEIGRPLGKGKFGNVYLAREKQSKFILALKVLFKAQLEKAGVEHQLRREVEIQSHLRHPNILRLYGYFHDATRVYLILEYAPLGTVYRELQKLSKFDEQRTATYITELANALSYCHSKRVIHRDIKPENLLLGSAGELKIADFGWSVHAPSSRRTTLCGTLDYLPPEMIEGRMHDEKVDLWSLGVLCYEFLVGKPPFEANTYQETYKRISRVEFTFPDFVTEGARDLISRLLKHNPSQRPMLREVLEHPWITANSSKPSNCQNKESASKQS
The assay is described as follows: Inhibition of human aurora A at 10 uM. Summed up: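 Recombinant human Aurora-A kinase, tested at a single concentration; percent inhibition reported as mean of samples run in triplicate.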

Another assay deals with T2, Aurora kinase A (Homo sapiens, UniProt O14965).
T2 sequence (O14965 whole entry): T1 sequence (whole entry)
The assay is described as follows: Inhibition of human aurora A. The method in brief:
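Recombinant human Aurora-A kinase; IC50 measured by either a Flashplate or a Filterplate assay. Values are means of two independent determinations, or mean (SD) where n >2; some are means of samples run in triplicate.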

The target of another assay is Aurora kinase B (Homo sapiens, UniProt Q96GD4). Kind of assay: Inhibition of human aurora B.
Another assay is filed under the species Homo sapiens. The assay is described as follows: Selectivity ratio of IC50 for human aurora B to IC50 for human aurora A.
For a further assay, the system named is HCT-116. The assay is described as follows: Growth inhibition of human HCT116 cells. The class given is functional. The method in brief: (§1)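 MTT read-out of cell growth, with GI50 taken from the resulting data.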
The test system of the next assay is HeLa. Kind of assay: Growth inhibition of human HeLa cells. The class given is functional. The method in brief: as §1
The target in a further assay is T3, Aurora kinase C (Homo sapiens, UniProt Q9UQB9).
T3 sequence (Q9UQB9 whole entry): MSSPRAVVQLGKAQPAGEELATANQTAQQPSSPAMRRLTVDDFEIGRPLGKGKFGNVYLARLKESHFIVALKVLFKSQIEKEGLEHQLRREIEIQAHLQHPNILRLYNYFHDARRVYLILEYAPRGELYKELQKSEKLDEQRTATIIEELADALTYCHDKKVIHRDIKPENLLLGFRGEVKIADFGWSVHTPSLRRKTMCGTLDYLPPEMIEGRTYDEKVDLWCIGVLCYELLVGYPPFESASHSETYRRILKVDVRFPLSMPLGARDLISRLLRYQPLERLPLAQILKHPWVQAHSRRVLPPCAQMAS
Kind of assay: Inhibition of human aurora C. The method in brief:
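Recombinant human Aurora-C kinase; IC50 measured by Filterplate assay.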

Chain of Aurora kinase B (Q96GD4 whole entry): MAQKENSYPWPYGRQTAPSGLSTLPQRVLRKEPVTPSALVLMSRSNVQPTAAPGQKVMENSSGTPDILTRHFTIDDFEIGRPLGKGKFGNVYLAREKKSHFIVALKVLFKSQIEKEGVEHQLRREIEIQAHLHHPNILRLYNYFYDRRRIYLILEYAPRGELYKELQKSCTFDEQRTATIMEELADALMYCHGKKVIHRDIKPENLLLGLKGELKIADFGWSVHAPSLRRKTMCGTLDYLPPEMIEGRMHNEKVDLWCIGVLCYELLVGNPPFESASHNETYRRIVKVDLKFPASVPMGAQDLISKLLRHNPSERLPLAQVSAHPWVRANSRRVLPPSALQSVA

As usually defined, the inhibition is the relative decrease from the control value, in per cent. Low readings indicate little suppression, high ones strong suppression. The compound `COc1ccc(Nc2nc(-c3cnn(Cc4ccccc4)c3)cn3ccnc23)cc1` yielded an inhibition in assay [1] of 38%.
By IC50 is commonly meant the concentration at which inhibition is half-maximal. `COc1ccc(Nc2nc(-c3cccc(NS(=O)(=O)c4ccc(OC)cc4)c3)cn3ccnc23)cc1`: the midpoint of inhibition on Aurora kinase A, the IC50, lay at 6.7 µM.
On Aurora kinase B, `CS(=O)(=O)NCc1cccc(-c2cn3c(Cl)cnc3c(Nc3ccc(N4CCOCC4)cc3)n2)c1` showed an IC50 of 10.5 µM. Besides, the Ratio IC50 in the assay listed under Homo sapiens is 70.
In turn, `COc1ccc(Nc2nc(-c3ccc(OC)nc3)cn3ccnc23)cc1` returned an inhibition in assay [1] of 30%.
In the case of `O=C(O)c1ccc(Nc2ncc3c(n2)-c2ccc(Cl)cc2C(c2c(F)cccc2F)=NC3)cc1`, the Ratio IC50 in the assay filed under Homo sapiens was 90.
Take `COc1ccc(Nc2nc(-c3ccn(C)n3)cn3ccnc23)cc1`: half-maximal inhibition against Aurora kinase A (IC50) was put at 9.7 µM.
For the compound `OC1CCC(Nc2nc(-c3cccnc3)cn3ccnc23)CC1` (configuration not stated), in assay [1], the inhibition came out at 32%.
`c1cncc(-c2cn3ccnc3c(NCc3ccc4c(c3)OCCO4)n2)c1` returned an inhibition in assay [1] of 35%.
Take `COc1ccc(Nc2nc(-c3cccc(NS(=O)(=O)c4cccnc4)c3)cn3ccnc23)cc1`: half-maximal inhibition against Aurora kinase A (IC50) was put at 4.5 µM.
Same read-out and setting: the same measure for `Clc1ccc(Nc2nc(-c3cccnc3)cn3ccnc23)cc1`: 5.5 µM; for `COCC(=O)Nc1cccc(-c2cn3ccnc3c(Nc3ccc(OC)cc3)n2)c1`: 7.31 µM.
What is called GI50 is the concentration giving 50% growth inhibition. High values mean lower sensitivity of the cells, low ones greater sensitivity of the cells. The compound `Brc1cnc2c(Nc3ccc(N4CCOCC4)cc3)nc(-c3cccnc3)cn12` gave an IC50 against Aurora kinase A of 0.152 µM. Besides, the GI50 in the assay with HCT-116 is 2.3 µM; in the assay on HeLa it was 13.4 µM.
With `c1cncc(-c2cn3ccnc3c(NCc3ccc(N4CCOCC4)cc3)n2)c1`, the inhibition in assay [1] came to 41%.
The compound `c1cncc(-c2cn3c(-c4cccnc4)cnc3c(Nc3ccc(N4CCOCC4)cc3)n2)c1` registered an IC50 against Aurora kinase A of 4.2 µM.
With `CN(c1ccccc1)c1nc(-c2cccnc2)cn2ccnc12`, the inhibition in assay [1] was determined as 27%.
For `c1cncc(-c2cn3ccnc3c(Nc3ccc(N4CCOCC4)cc3)n2)c1`, 2.12 µM corresponded to half-maximal inhibition at Aurora kinase A (IC50).
On the same count and under the same terms, the same measure for `COc1ccc(Nc2nc(-c3cccnc3)cn3ccnc23)cc1`: 2.9 µM.
In turn, `COc1ccc(Nc2nc(-c3ccc(Cl)nc3)cn3ccnc23)cc1` returned an inhibition in assay [1] of 28%.
Turning to `COc1ccc(Nc2nc(-c3cccc(NC(=O)Nc4ccccc4)c3)cn3ccnc23)cc1`, the IC50 against Aurora kinase A is 7.2 µM.
Same read-out and setting: the same measure for `O=C(Nc1ccc(Nc2nc(-c3cccnc3)cn3ccnc23)cc1)c1ccccc1`: 3.75 µM.
Compound `COc1ccc(Nc2nc(-c3ccc(F)nc3)cn3ccnc23)cc1` displayed an inhibition in assay [1] of 32%.
As for `Clc1cnc2c(Nc3ccc(N4CCOCC4)cc3)nc(-c3cccnc3)cn12`, the GI50 in the assay with HCT-116 came to 3.9 µM; with HeLa, 28 µM. For the same compound, at Aurora kinase C, it took 1.95 µM to reach half-maximal inhibition (IC50).
For `COc1ccc(Nc2nc(-c3cccc(N)c3)cn3ccnc23)cc1`, on Aurora kinase A, half-maximal inhibition (IC50) required 5.48 µM.
On the same count and under the same terms, the same measure for `c1ccc(Nc2nc(-c3cccnc3)cn3ccnc23)cc1`: 6.7 µM.
Regarding `c1cncc(-c2cn3ccnc3c(NCCN3CCOCC3)n2)c1`, the inhibition in assay [1] is 33%.
For `CC(=O)Nc1ccc(Nc2nc(-c3cccnc3)cn3ccnc23)cc1`, at Aurora kinase A, the 50% inhibitory concentration (IC50) is 2.5 µM.
`COc1ccc(Nc2nc(-c3cccc(NC(=O)COc4ccccc4)c3)cn3ccnc23)cc1` returned an inhibition in assay [1] of 22%.
Turning to `Cc1cnc2c(Nc3ccc(N4CCOCC4)cc3)nc(-c3cccnc3)cn12`, the IC50 against Aurora kinase A came out at 0.208 µM. For the same compound, the GI50 worked out at 7.2 µM in the assay with HCT-116 and 6.5 µM in the assay with HeLa.
On Aurora kinase A, `COc1ccc(NC(=O)Nc2cccc(-c3cn4ccnc4c(Nc4ccc(OC)cc4)n3)c2)cc1` gave an IC50 of 7.9 µM.
For the compound `COc1ccc(Nc2nc(-c3cccc(Cl)c3)cn3ccnc23)cc1`, the inhibition in assay [1] came to 46%.
